According to ChEMBL document CHEMBL4411315, “Discovery of Novel Dual Histone Deacetylase and Mammalian Target of Rapamycin Target Inhibitors as a Promising Strategy for Cancer Therapy” (J Med Chem, 2019):
pIC50: −log10 of the molar value. Calls of active or inactive are those of the source. No cut-off for these calls is given here.

Legend:
HCT-116 = assay: Antiproliferative activity against human HCT116 cells after 72 hrs by MTT assay; assay type: functional, cell-based; settings: HCT-116, 72 h
Raji = assay: Antiproliferative activity against human Raji cells after 72 hrs by MTT assay; assay type: functional, cell-based
Method in brief: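 Log-phase cells were plated at 10000-15000 per well and exposed to serial concentrations after 24 h for 72 h. Read-out was MTT for 1-3 h, then 20% SDS overnight and absorbance at 570 nm. IC50 was calculated from growth versus untreated control, as mean ± SEM of at least three independent experiments.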

MM1.S [1] = assay: Antiproliferative activity against human MM1S cells after 72 hrs by MTT assay; assay type: functional, cell-based
[2] = target: T1, Serine/threonine-protein kinase mTOR (Homo sapiens, UniProt P42345); assay: Inhibition of recombinant N-terminal FLAG-tagged human mTOR (1362 to end residues) using ULight-4E-BP1 (Thr37/46) peptide as substrate after 1 hr by fluorescence assay
Method in brief: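 mTOR enzyme, ATP, compound and ULight-4E-BP1 (Thr37/46) peptide in kinase buffer were incubated 1 h at room temperature. EDTA quench plus Eu-anti-phospho-4E-BP1 antibody was added and equilibrated 1 h. TR-FRET was read at excitation 320 or 340 nm and emission 665 nm. Curves were fitted, and values are means of at least two experiments.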

MV4-11 [3] = assay: Antiproliferative activity against human MV4-11 cells after 72 hrs by MTT assay; assay type: functional, cell-based; settings: MV4-11, 72 h
OCI-AML2 = assay: Antiproliferative activity against human OCI-AML2 cells after 72 hrs by MTT assay; assay type: functional, cell-based; settings: OCI-AML2, 72 h
OCI-AML-3 = assay: Antiproliferative activity against human OCI-AML3 cells after 72 hrs by MTT assay; assay type: functional, cell-based; settings: OCI-AML-3, 72 h
[4] = target: T2, PI3-kinase p110-alpha/p85-alpha (Homo sapiens) (UniProt P27986+P42336); assay: Inhibition of recombinant human full length N-terminal His-tagged/untagged p110alpha/p85alpha expressed in baculovirus expression system at 1000 nM using PIP2 as substrate after 1 hr by Kinase-Glo reagent-based assay relative to control
Method in brief: (§1)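 PI3Kα (p110α/p85α) incubated with PIP2 substrate and ATP in kinase buffer for 1 h at room temperature. Kinase-Glo reagent was then added for 15 min before luminescence read-out. Inhibition rate at 100 or 1000 nM is the mean of at least two experiments.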

[5] = target: T2, PI3-kinase p110-alpha/p85-alpha (Homo sapiens); assay: Inhibition of recombinant human full length N-terminal His-tagged/untagged p110alpha/p85alpha expressed in baculovirus expression system at 100 nM using PIP2 as substrate after 1 hr by Kinase-Glo reagent-based assay relative to control; method in brief: as §1
MV4-11 [6] = assay: Induction of apoptosis in human MV4-11 cells assessed as early apoptotic cells at 1 uM after 48 hrs by Annexin V-FITC/propidium iodide staining-based flow cytometric analysis (reference value: 10.7%); assay type: functional
MV4-11 [7] = assay: Induction of apoptosis in human MV4-11 cells assessed as late apoptotic cells at 1 uM after 48 hrs by Annexin V-FITC/propidium iodide staining-based flow cytometric analysis (reference value: 5.03%); assay type: functional
MV4-11 [8] = assay: Induction of apoptosis in human MV4-11 cells assessed as necrotic cells at 1 uM after 48 hrs by Annexin V-FITC/propidium iodide staining-based flow cytometric analysis (reference value: 0.17%); assay type: functional
MV4-11 [9] = assay: Induction of apoptosis in human MV4-11 cells assessed as viable cells at 1 uM after 48 hrs by Annexin V-FITC/propidium iodide staining-based flow cytometric analysis (reference value: 84.1%); assay type: functional
MV4-11 [10] = assay: Induction of apoptosis in human MV4-11 cells assessed as early apoptotic cells at 0.3 uM after 48 hrs in presence of 1 uM SAHA by Annexin V-FITC/propidium iodide staining-based flow cytometric analysis (reference value: 10.7%); assay type: functional
MV4-11 [11] = assay: Induction of apoptosis in human MV4-11 cells assessed as late apoptotic cells at 0.3 uM after 48 hrs in presence of 1 uM SAHA by Annexin V-FITC/propidium iodide staining-based flow cytometric analysis (reference value: 5.03%); assay type: functional
MV4-11 [12] = assay: Induction of apoptosis in human MV4-11 cells assessed as necrotic cells at 0.3 uM after 48 hrs in presence of 1 uM SAHA by Annexin V-FITC/propidium iodide staining-based flow cytometric analysis (reference value: 0.17%); assay type: functional
MV4-11 [13] = assay: Induction of apoptosis in human MV4-11 cells assessed as viable cells at 0.3 uM after 48 hrs in presence of 1 uM SAHA by Annexin V-FITC/propidium iodide staining-based flow cytometric analysis (reference value: 84.1%); assay type: functional
MM1.S [14] = assay: Induction of apoptosis in human MM1S cells assessed as early apoptotic cells at 1 uM after 48 hrs by Annexin V-FITC/propidium iodide staining-based flow cytometric analysis (reference value: 0.38%); assay type: functional
MM1.S [15] = assay: Induction of apoptosis in human MM1S cells assessed as late apoptotic cells at 1 uM after 48 hrs by Annexin V-FITC/propidium iodide staining-based flow cytometric analysis (reference value: 0.42%); assay type: functional
MM1.S [16] = assay: Induction of apoptosis in human MM1S cells assessed as necrotic cells at 1 uM after 48 hrs by Annexin V-FITC/propidium iodide staining-based flow cytometric analysis (reference value: 0.32%); assay type: functional
MM1.S [17] = assay: Induction of apoptosis in human MM1S cells assessed as viable cells at 1 uM after 48 hrs by Annexin V-FITC/propidium iodide staining-based flow cytometric analysis (reference value: 98.9%); assay type: functional
MM1.S [18] = assay: Induction of apoptosis in human MM1S cells assessed as early apoptotic cells at 0.3 uM after 48 hrs in presence of 1 uM SAHA by Annexin V-FITC/propidium iodide staining-based flow cytometric analysis (reference value: 0.38%); assay type: functional
MM1.S [19] = assay: Induction of apoptosis in human MM1S cells assessed as late apoptotic cells at 0.3 uM after 48 hrs in presence of 1 uM SAHA by Annexin V-FITC/propidium iodide staining-based flow cytometric analysis (reference value: 0.42%); assay type: functional
MM1.S [20] = assay: Induction of apoptosis in human MM1S cells assessed as necrotic cells at 0.3 uM after 48 hrs in presence of 1 uM SAHA by Annexin V-FITC/propidium iodide staining-based flow cytometric analysis (reference value: 0.32%); assay type: functional
MM1.S [21] = assay: Induction of apoptosis in human MM1S cells assessed as viable cells at 0.3 uM after 48 hrs in presence of 1 uM SAHA by Annexin V-FITC/propidium iodide staining-based flow cytometric analysis (reference value: 98.9%); assay type: functional
[22] = Toxicity against NOD/SCID mouse xenografted with human MM1S cells assessed as mouse survival at 25 mg/kg, po qd administered for 10 days co-treated with 50 mg/kg SAHA; assay type: organism-based; settings: in vivo, 240 h
Method in brief: (§2)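 MM1S s.c. xenograft: 10^7 cells in serum-free RPMI 1640, right flank, female NOD/SCID mice aged 5-6 weeks, randomised at 100-200 mm3 (n=6 per group). Oral daily dosing used physiological saline with 2.5% DMSO and 10% cyclodextrin, pH 9; the combination was given as a suspension. Caliper measurements were taken every 2 days. Survivors were counted.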

[23] = target: T1, Serine/threonine-protein kinase mTOR; settings: MV4-11, 1 to 10 uM
[24] = target: T1, Serine/threonine-protein kinase mTOR; settings: MV4-11, 1 to 10 uM; remark: listed apart in the source
[25] = target: T1, Serine/threonine-protein kinase mTOR; settings: MV4-11, 10 uM
MM1.S [26] = assay: Antitumor activity against human MM1S cells xenografted in NOD/SCID mouse assessed as tumor growth inhibition at 25 mg/kg, po qd administered for 10 days and measured every 2 days post last dose in presence of 50 mg/kg SAHA by caliper method relative to control
MV4-11 [27] = assay: Induction of apoptosis in human MV4-11 cells assessed as early apoptotic cells at 1 uM after 48 hrs in presence of 0.3 uM RAPA by Annexin V-FITC/propidium iodide staining-based flow cytometric analysis (reference value: 10.7%); assay type: functional
MV4-11 [28] = assay: Induction of apoptosis in human MV4-11 cells assessed as late apoptotic cells at 1 uM after 48 hrs in presence of 0.3 uM RAPA by Annexin V-FITC/propidium iodide staining-based flow cytometric analysis (reference value: 5.03%); assay type: functional
MV4-11 [29] = assay: Induction of apoptosis in human MV4-11 cells assessed as necrotic cells at 1 uM after 48 hrs in presence of 0.3 uM RAPA by Annexin V-FITC/propidium iodide staining-based flow cytometric analysis (reference value: 0.17%); assay type: functional
MV4-11 [30] = assay: Induction of apoptosis in human MV4-11 cells assessed as viable cells at 1 uM after 48 hrs in presence of 0.3 uM RAPA by Annexin V-FITC/propidium iodide staining-based flow cytometric analysis (reference value: 84.1%); assay type: functional
MM1.S [31] = assay: Induction of apoptosis in human MM1S cells assessed as early apoptotic cells at 1 uM after 48 hrs in presence of 0.3 uM RAPA by Annexin V-FITC/propidium iodide staining-based flow cytometric analysis (reference value: 0.38%); assay type: functional
MM1.S [32] = assay: Induction of apoptosis in human MM1S cells assessed as late apoptotic cells at 1 uM after 48 hrs in presence of 0.3 uM RAPA by Annexin V-FITC/propidium iodide staining-based flow cytometric analysis (reference value: 0.42%); assay type: functional
MM1.S [33] = assay: Induction of apoptosis in human MM1S cells assessed as necrotic cells at 1 uM after 48 hrs in presence of 0.3 uM RAPA by Annexin V-FITC/propidium iodide staining-based flow cytometric analysis (reference value: 0.32%); assay type: functional
MM1.S [34] = assay: Induction of apoptosis in human MM1S cells assessed as viable cells at 1 uM after 48 hrs in presence of 0.3 uM RAPA by Annexin V-FITC/propidium iodide staining-based flow cytometric analysis (reference value: 98.9%); assay type: functional
[35] = Toxicity against NOD/SCID mouse xenografted with human MM1S cells assessed as mouse survival at 50 mg/kg, po qd administered for 10 days co-treated with 25 mg/kg RAPA; assay type: organism-based; settings: in vivo, 240 h; method in brief: as §2
[36] = Toxicity against NOD/SCID mouse xenografted with human MM1S cells assessed as mouse survival at 50 mg/kg, po qd administered for 10 days; assay type: organism-based; settings: in vivo, 240 h; method in brief: as §2

## CCN1CCN(C(=O)Nc2ccc(-c3nc(N4CCOCC4)c4cnn(CCCCCCC(=O)NO)c4n3)cc2)CC1
HCT-116
  pIC50: 7.37
Raji
  pIC50: 7.46
MM1.S [1]
  pIC50: 7.28
[2]
  pIC50: 8.51
MV4-11 [3]
  pIC50: 8.23
OCI-AML2
  pIC50: 8.40
OCI-AML-3
  pIC50: 8.10
[4]
  inhibition: 83.4%
[5]
  inhibition: 69.3%

## CO[C@H]1C[C@@H]2CC[C@@H](C)[C@@](O)(O2)C(=O)C(=O)N2CCCC[C@H]2C(=O)O[C@H]([C@H](C)C[C@@H]2CC[C@@H](O)[C@H](OC)C2)CC(=O)[C@H](C)/C=C(\C)[C@@H](O)[C@@H](OC)C(=O)[C@H](C)C[C@H](C)/C=C/C=C/C=C/1C [SIROLIMUS]
MV4-11 [3]
  pIC50: < 6.30
OCI-AML2
  pIC50: < 6.30
OCI-AML-3
  pIC50: < 6.30
MV4-11 [6]
  Activity: 15.3%
MV4-11 [7]
  Activity: 5.77%
MV4-11 [8]
  Activity: 0.6%
MV4-11 [9]; Homo sapiens, MV4-11, 48 h, read-out: Activity
  viability at 1 µM: 78.3%
MV4-11 [10]
  Activity: 37%
MV4-11 [11]
  Activity: 42.4%
MV4-11 [12]
  Activity: 3.48%
MV4-11 [13]
  Activity: 17.1%
MM1.S [14]
  Activity: 0.45%
MM1.S [15]
  Activity: 2.81%
MM1.S [16]
  Activity: 0.47%
MM1.S [17]; Homo sapiens, MM1.S, 48 h, read-out: Activity
  viability at 1 µM: 96.3%
MM1.S [18]
  Activity: 15%
MM1.S [19]
  Activity: 29.7%
MM1.S [20]
  Activity: 1.74%
MM1.S [21]
  Activity: 53.6%
[22]
  Activity: Non-Toxic
[23]
  inhibition: Active
[24]
  inhibition: Active
[25]
  inhibition: Active
MM1.S [26]
  TGI: 73.8%

## O=C(CCCCCCC(=O)Nc1ccccc1)NO [VORINOSTAT]
MV4-11 [6]
  Activity: 40%
MV4-11 [7]
  Activity: 37.9%
MV4-11 [8]
  Activity: 3.51%
MV4-11 [9]
  Activity: 18.6%
MV4-11 [27]
  Activity: 37%
MV4-11 [28]
  Activity: 42.4%
MV4-11 [29]
  Activity: 3.48%
MV4-11 [30]
  Activity: 17.1%
MM1.S [14]
  Activity: 9.68%
MM1.S [15]
  Activity: 11.8%
MM1.S [16]
  Activity: 3.04%
MM1.S [17]
  Activity: 75.4%
MM1.S [31]
  Activity: 15%
MM1.S [32]
  Activity: 29.7%
MM1.S [33]
  Activity: 1.74%
MM1.S [34]
  Activity: 53.6%
[35]
  Activity: Non-Toxic
[36]
  Activity: Non-Toxic
